Laboratory results as given in ChEMBL document CHEMBL4680177, “Novel distamycin analogues that block the cell cycle of African trypanosomes with high selectivity and potency” (Eur J Med Chem, 2020).
Activity calls are given as the source filed them. The rule behind the calls is not given here.

Key:
[1] = test system: DNA; assay: Competitive binding affinity to Escherichia coli XL-1 pUC18 K-DNA at 20 uM after 120 mins by DAPI staining based spectrofluorimetric method relative to control; assay type: nucleic-acid assay
In short: (§1)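 pUC18 or pUC18 carrying a T. brucei minicircle, 5 nM in PBS pH 7.4, incubated 30 or 120 min with 20 µM compound or DMSO 1% v/v. DAPI then added to 500 nM final and emission recorded by spectrofluorimetry (ex 358 nm, em 368–600 nm). Fluorescence normalized to the DNA+DMSO+DAPI control set at 100%. Mean ± S.D., n=3.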

[2] = test system: Trypanosoma brucei brucei; assay: Induction of membrane permeability in bloodstream form Trypanosoma brucei brucei 427 assessed as change in integrity at EC50 concentration after 4 hrs by propidium iodide staining based flow cytometric analysis
[3] = test system: Trypanosoma brucei brucei; assay: Induction of cell cycle arrest in bloodstream form Trypanosoma brucei brucei 427 assessed as accumulation at 1K+1N cells at 12 nM after 24 hrs by DAPI. staining based epifluorescence microscopic analysis (reference value: 80%); assay type: functional
In short: (§2)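 Parasites at 5×10^5/mL treated 24 h with DMSO 1%, DAC 41 nM, or compound at 12 or 7 nM. Cells fixed in 4% paraformaldehyde for 18 min at room temperature and smeared on slides. Mounted in DAPI medium and scored by epifluorescence microscopy (60X/100X) for kinetoplast/nucleus configuration. At least 50 cells per sample.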

[4] = test system: J774; assay: Cytotoxicity against mouse J774 cells assessed as reduction in cell viability after 24 hrs by WST-1 assay; assay type: cell-based; details: J774, 24 h
In short: (§3)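 J774 murine macrophages in DMEM with 10% FBS, 37 °C, 5% CO2. Exposed 24 h to a 6-point compound series, in triplicate, up to 120 µM with DMSO 1% v/v. Viability read with WST-1 reagent relative to DMSO control and EC50 taken from nonlinear fit. The selectivity index is the macrophage EC50 divided by the trypanosome EC50.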

[5] = test system: Trypanosoma brucei brucei; assay: Induction of oxidative stress in bloodstream form Trypanosoma brucei brucei 427 up to 5 times EC50 concentration after 4 hrs by propidium iodide staining based flow cytometric analysis; assay type: functional
[6] = test system: DNA; assay: Competitive binding affinity to Escherichia coli XL-1 pUC18 plasmid DNA at 20 uM after 120 mins by DAPI staining based spectrofluorimetric method relative to control; assay type: nucleic-acid assay; in short: as §1
[7] = test system: DNA; assay: Competitive binding affinity to Escherichia coli XL-1 pUC18 K-DNA at 20 uM after 30 mins by DAPI staining based spectrofluorimetric method relative to control; assay type: nucleic-acid assay; in short: as §1
[8] = test system: DNA; assay: Competitive binding affinity to Escherichia coli XL-1 pUC18 plasmid DNA at 20 uM after 30 mins by DAPI staining based spectrofluorimetric method relative to control; assay type: nucleic-acid assay; in short: as §1
[9] = Selectivity index, ratio of EC50 for cytotoxicity against mouse J774 cells to EC50 for antitrypanosomal activity against bloodstream form Trypanosoma brucei brucei 427; assay type: toxicity, cell-based; details: read-out: Ratio EC50; in short: as §3
[10] = test system: Trypanosoma brucei brucei; assay: Antitrypanosomal activity against bloodstream form Trypanosoma brucei brucei 427 […] assessed as cell viability at 5 uM after 24 hrs by propidium iodide staining based flow cytometric analysis relative to control; assay type: functional
In short: (§4)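 Bloodstream T. b. brucei 427 expressing hGrx1-roGFP2 (line 449_Grx-roGFP2), grown in HMI-9 with 10% FBS, 37 °C, 5% CO2. Biosensor induced with oxytetracycline (1 µg/mL final). Exponential-phase cells seeded at 5×10^5/mL and exposed 24 h to a single 5 µM screen, or to 0.0001–120 µM for EC50. DMSO ≤1% v/v. Viability read by PI exclusion on flow cytometry, expressed relative to DMSO control. EC50 from nonlinear fit; ≥3 replicates, S.D.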

[11] = test system: Trypanosoma brucei brucei; assay: Antitrypanosomal activity against bloodstream form Trypanosoma brucei brucei 427 […] assessed as cell viability after 24 hrs by propidium iodide staining based flow cytometric analysis; assay type: functional, organism-based; details: Trypanosoma brucei, 427, 24 h; in short: as §4
[12] = test system: Trypanosoma brucei brucei; assay: Induction of cell cycle arrest in bloodstream form Trypanosoma brucei brucei 427 assessed as accumulation at single kinetoplast and septum like or partitioned nucleus cells at 12 nM after 24 hrs by DAPI. staining based epifluorescence microscopic analysis relative to control; assay type: functional; in short: as §2
[13] = test system: Trypanosoma brucei brucei; assay: Induction of cell cycle arrest in bloodstream form Trypanosoma brucei brucei 427 assessed as accumulation at G2/M phase at 41 nM after 24 hrs by propidium iodide staining based flow cytometric analysis (reference value: 20%); assay type: functional
[14] = test system: DNA; assay: Competitive binding affinity to Escherichia coli XL-1 pUC18 K-DNA at 20 uM after 30 to 120 mins by DAPI staining based spectrofluorimetric method relative to control; assay type: nucleic-acid assay; details: time 30-120 min; in short: as §1
[15] = test system: Trypanosoma brucei brucei; assay: Induction of cell cycle arrest in bloodstream form Trypanosoma brucei brucei 427 assessed as accumulation at G0/G1 phase at 41 nM after 24 hrs by propidium iodide staining based flow cytometric analysis (reference value: 49%); assay type: functional
[16] = test system: DNA; assay: Competitive binding affinity to Escherichia coli XL-1 pUC18 plasmid DNA at 20 uM after 30 to 120 mins by DAPI staining based spectrofluorimetric method relative to control; assay type: nucleic-acid assay; details: time 30-120 min; in short: as §1
[17] = test system: Trypanosoma brucei brucei; assay: Induction of cell cycle arrest in bloodstream form Trypanosoma brucei brucei 427 assessed as accumulation at 1K+1N cells at 41 nM after 24 hrs by DAPI. staining based epifluorescence microscopic analysis (reference value: 80%); assay type: functional; in short: as §2
[18] = test system: Trypanosoma brucei brucei; assay: Induction of cell cycle arrest in bloodstream form Trypanosoma brucei brucei 427 assessed as accumulation at 0K+1N cells at 41 nM after 24 hrs by DAPI. staining based epifluorescence microscopic analysis relative to control; assay type: functional; in short: as §2
[19] = test system: Trypanosoma brucei brucei; assay: Antitrypanosomal activity against Trypanosoma brucei brucei AnTaT 1.1 infected in Balb/cJ mouse assessed as reduction in parasitemia at 40 mg/kg, ip for single dose and measured after 7 to 17 days; assay type: functional, organism-based; details: time 7-17 day
In short: (§5)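 Female BalB/cJ mice, 6-8 weeks, ~20 g, infected ip with 10^4 bloodstream T. b. brucei AnTaT 1.1. From day 4 post-infection, groups of 6 dosed ip in 300 µL PBS: daily for 7 days at 2.09 or 8.36 mg/Kg, or one 40 mg/Kg dose; vehicle DMSO 3.3 mg/Kg/day for 7 days. Parasitemia from submandibular blood counted by light microscopy in a Neubauer chamber. Detection limit ≥2.5×10^4 parasites/mL. Kruskal-Wallis test versus vehicle.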

[20] = test system: Trypanosoma brucei brucei; assay: (§6) Antitrypanosomal activity against bloodstream form Trypanosoma brucei brucei 427 […] assessed as cell viability at 10 nM preincubated in heat-inactivated serum for 45 mins followed by culture addition and measured after 24 hrs by propidium iodide staining based flow cytometric analysis (reference value: 98.5 +/- 1.4%); assay type: functional; details: time 48.0 hrs, in the assay text read “for 24 hrs” for “for 45 mins”
In short: (§7)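 Compound at 100 µM, with ≤1% v/v DMSO, held 24 h at 37 °C in fresh serum or in serum heat-inactivated at 54 °C for 45 min. It was then added to 449-hGrx-roGFP2 T. brucei cultures at 10 or 1000 nM final. Viability after 24 h was read by PI flow cytometry as in the standard assay. Untreated serum-exposed controls were included; mean ± SD.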

[21] = test system: Trypanosoma brucei brucei; assay: Induction of cell cycle arrest in bloodstream form Trypanosoma brucei brucei 427 assessed as accumulation at G0/G1 phase at 14 nM after 24 hrs by propidium iodide staining based flow cytometric analysis (reference value: 49%); assay type: functional
[22] = test system: Trypanosoma brucei brucei; assay: Induction of cell cycle arrest in bloodstream form Trypanosoma brucei brucei 427 assessed as accumulation at G2/M phase at 14 nM after 24 hrs by propidium iodide staining based flow cytometric analysis (reference value: 20%); assay type: functional
[23] = test system: Trypanosoma brucei brucei; assay: Induction of cell cycle arrest in bloodstream form Trypanosoma brucei brucei 427 assessed as accumulation at G2/M phase at 7 nM after 24 hrs by propidium iodide staining based flow cytometric analysis (reference value: 20%); assay type: functional
[24] = test system: Trypanosoma brucei brucei; assay: Antitrypanosomal activity against bloodstream form Trypanosoma brucei brucei 427 assessed as cell viability at 10 nM after 24 hrs by propidium iodide staining based flow cytometric analysis (reference value: 100 +/- 10%); assay type: functional
[25] = test system: Trypanosoma brucei brucei; assay: Induction of cell cycle arrest in bloodstream form Trypanosoma brucei brucei 427 assessed as accumulation at S phase at 7 nM after 24 hrs by propidium iodide staining based flow cytometric analysis (reference value: 31%); assay type: functional
[26] = test system: Trypanosoma brucei brucei; assay: Induction of cell cycle arrest in bloodstream form Trypanosoma brucei brucei 427 assessed as accumulation at single kinetoplast and septum like or partitioned nucleus cells at 7 nM after 24 hrs by DAPI. staining based epifluorescence microscopic analysis relative to control; assay type: functional; in short: as §2
[27] = test system: Trypanosoma brucei brucei; assay: Induction of cell cycle arrest in bloodstream form Trypanosoma brucei brucei 427 assessed as accumulation at 1K+1N cells at 7 nM after 24 hrs by DAPI. staining based epifluorescence microscopic analysis (reference value: 80%); assay type: functional; in short: as §2
[28] = test system: Trypanosoma brucei brucei; assay: Induction of cell cycle arrest in bloodstream form Trypanosoma brucei brucei 427 assessed as accumulation at G0/G1 phase at 7 nM after 24 hrs by propidium iodide staining based flow cytometric analysis (reference value: 49%); assay type: functional
[29] = test system: Trypanosoma brucei brucei; assay: as §6, with “1000” for “10”; assay type: functional; details: time 48.0 hrs, in the assay text read “for 24 hrs” for “for 45 mins”; in short: as §7
[30] = test system: Trypanosoma brucei brucei; assay: as §6, with “1000” for “10”, “fresh” for “heat-inactivated”, “100” for “98.5”, “3.5%)” for “1.4%)”; assay type: functional; details: time 48.0 hrs, in the assay text read “for 24 hrs” for “for 45 mins”; in short: as §7
[31] = test system: Trypanosoma brucei brucei; assay: Antitrypanosomal activity against bloodstream form Trypanosoma brucei brucei 427 assessed as cell viability at 1000 nM after 24 hrs by propidium iodide staining based flow cytometric analysis (reference value: 100 +/- 10%); assay type: functional
[32] = test system: Trypanosoma brucei brucei; assay: as §6, with “fresh” for “heat-inactivated”, “100” for “98.5”, “3.5%)” for “1.4%)”; assay type: functional; details: time 48.0 hrs, in the assay text read “for 24 hrs” for “for 45 mins”; in short: as §7
[33] = test system: Trypanosoma brucei brucei; assay: Antitrypanosomal activity against Trypanosoma brucei brucei AnTaT 1.1 infected in Balb/cJ mouse assessed as reduction in parasitemia at 2.09 to 8.36 mg/kg, ip administered for 7 days and measured up to 17 days; assay type: functional, organism-based; details: dose 2.09-8.36 mg/kg, time 7.0 day; in short: as §5

COC(=O)c1nc(NC(=O)c2cc(NC(=O)c3nc(NC(=O)OC(C)(C)C)sc3C(C)C)cn2C)sc1C(C)C
Activity [1]: 30% | Activity [2]: inactive | Activity [3]: 48% | EC50 [4]: 39500 nM | Activity [5]: inactive | Activity [6]: inactive | Activity [7]: 15% | Activity [8]: 15% | selectivity ratio [9]: > 10200 | Activity [10]: 15.5% | EC50 [11]: 11.8 nM | Activity [12]: 38%

CC(=O)NCC(=O)O.CC(=O)NCC(=O)O.N=C(N)c1ccc(/N=N/Nc2ccc(C(=N)N)cc2)cc1 [DIMINAZENE DIACETURATE]
Activity [13]: 93% | Activity [14]: 22% | Activity [15]: 7% | Activity [16]: 22% | Activity [17]: 44% | EC50 [11]: 41 nM | Activity [18]: 39% | Activity [19]: Active

CCOC(=O)c1csc(NC(=O)c2cc(NC(=O)c3csc(NC(=O)OC(C)(C)C)n3)cn2C)n1
Activity [20]: 104.6% | Activity [1]: 48% | Activity [2]: inactive | Activity [21]: 6% | Activity [22]: 94% | Activity [23]: 22% | Activity [24]: 54.1% | Activity [25]: 34% | Activity [26]: 26% | Activity [27]: 46% | EC50 [4]: ≥ 40000 nM | Activity [5]: inactive | Activity [6]: inactive | Activity [28]: 44% | Activity [29]: 17.5% | Activity [30]: 17.2% | selectivity ratio [9]: 5560 | Activity [31]: 10.7% | Activity [10]: 0.06% | EC50 [11]: 7.1 nM | Activity [32]: 84.2% | Activity [33]: inactive
